Data from ChEMBL document CHEMBL1806459, “Discovery of N-(1-ethylpropyl)-[3-methoxy-5-(2-methoxy-4-trifluoromethoxyphenyl)-6-methyl-pyrazin-2-yl]amine 59 (NGD 98-2): an orally active corticotropin releasing factor-1 (CRF-1) receptor antagonist” (J Med Chem, 2011).
pKi: −log10 of the molar value. Converted amounts (≈) assume the structure as drawn. The source made the active and inactive calls. The calls are words filed in the database; no cut-off is given here.

Key:
[1] = target: Histamine H1 receptor (Homo sapiens) (UniProt P35367); experiment: Inhibition of Histamine H1 receptor at 4 uM
Chain of Histamine H1 receptor (Homo sapiens) (P35367 whole entry): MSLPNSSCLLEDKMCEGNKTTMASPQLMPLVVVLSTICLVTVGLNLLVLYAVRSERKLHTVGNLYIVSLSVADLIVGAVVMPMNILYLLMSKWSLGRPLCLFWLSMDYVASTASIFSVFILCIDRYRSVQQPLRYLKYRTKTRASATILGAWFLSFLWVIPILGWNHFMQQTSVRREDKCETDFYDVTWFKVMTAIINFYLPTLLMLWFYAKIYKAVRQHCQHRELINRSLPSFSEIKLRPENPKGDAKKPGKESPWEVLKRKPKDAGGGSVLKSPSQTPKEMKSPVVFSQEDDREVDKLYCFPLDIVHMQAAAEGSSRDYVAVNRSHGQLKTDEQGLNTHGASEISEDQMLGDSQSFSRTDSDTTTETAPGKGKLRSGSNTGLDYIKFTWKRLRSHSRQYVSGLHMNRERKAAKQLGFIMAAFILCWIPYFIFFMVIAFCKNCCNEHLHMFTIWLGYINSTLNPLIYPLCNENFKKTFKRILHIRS
Method in brief: (§1)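 Selectivity panel of 69 targets, test compound at 4 μM, a level set by aqueous solubility limits; percent inhibition recorded per target.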

[2] = target: Histamine H3 receptor (Homo sapiens) (UniProt Q9Y5N1); experiment: Inhibition of Histamine H3 receptor at 4 uM; method in brief: as §1
Chain of Histamine H3 receptor (Homo sapiens) (Q9Y5N1 whole entry): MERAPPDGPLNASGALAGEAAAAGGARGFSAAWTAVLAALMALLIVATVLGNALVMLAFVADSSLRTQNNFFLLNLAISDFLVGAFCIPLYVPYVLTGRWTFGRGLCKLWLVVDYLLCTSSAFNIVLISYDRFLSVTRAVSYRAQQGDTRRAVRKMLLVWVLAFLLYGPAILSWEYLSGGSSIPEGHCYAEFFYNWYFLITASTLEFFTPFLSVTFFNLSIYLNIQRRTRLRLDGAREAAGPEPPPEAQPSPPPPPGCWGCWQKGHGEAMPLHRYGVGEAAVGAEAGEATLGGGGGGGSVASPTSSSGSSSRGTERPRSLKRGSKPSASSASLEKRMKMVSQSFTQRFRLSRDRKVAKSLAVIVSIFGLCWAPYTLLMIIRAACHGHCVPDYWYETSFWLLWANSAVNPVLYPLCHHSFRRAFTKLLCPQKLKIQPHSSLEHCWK

[3] = target: Substance-P receptor (Homo sapiens) (UniProt P25103); experiment: Inhibition of Neurokinin NK1 receptor at 4 uM; method in brief: as §1
Chain of Substance-P receptor (Homo sapiens) (P25103 whole entry): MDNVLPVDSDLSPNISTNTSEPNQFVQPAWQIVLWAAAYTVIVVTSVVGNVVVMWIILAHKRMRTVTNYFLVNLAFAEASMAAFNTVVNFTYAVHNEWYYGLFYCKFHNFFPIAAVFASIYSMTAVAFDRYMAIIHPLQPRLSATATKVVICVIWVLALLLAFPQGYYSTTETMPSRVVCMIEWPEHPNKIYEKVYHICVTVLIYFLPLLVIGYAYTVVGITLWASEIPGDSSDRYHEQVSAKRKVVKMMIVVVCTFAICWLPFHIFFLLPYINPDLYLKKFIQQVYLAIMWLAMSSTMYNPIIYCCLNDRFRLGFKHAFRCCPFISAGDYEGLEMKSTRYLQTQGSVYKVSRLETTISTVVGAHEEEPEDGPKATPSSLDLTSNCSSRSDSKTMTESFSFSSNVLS

[4] = target: Substance-K receptor (Homo sapiens) (UniProt P21452); experiment: Inhibition of Neurokinin NK2 receptor at 4 uM
Method in brief: (§2)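 Single-concentration screen within a 69-target selectivity panel. The test concentration was 4 μM, a level set by the compound's limited aqueous solubility.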

[5] = Inhibition of Opiate receptor at 4 uM; method in brief: as §2
[6] = target: 5-hydroxytryptamine receptor 2A (Homo sapiens) (UniProt P28223); experiment: Inhibition of Serotonin 5HT2A receptor at 4 uM; method in brief: as §2
Chain of 5-hydroxytryptamine receptor 2A (Homo sapiens) (P28223 whole entry): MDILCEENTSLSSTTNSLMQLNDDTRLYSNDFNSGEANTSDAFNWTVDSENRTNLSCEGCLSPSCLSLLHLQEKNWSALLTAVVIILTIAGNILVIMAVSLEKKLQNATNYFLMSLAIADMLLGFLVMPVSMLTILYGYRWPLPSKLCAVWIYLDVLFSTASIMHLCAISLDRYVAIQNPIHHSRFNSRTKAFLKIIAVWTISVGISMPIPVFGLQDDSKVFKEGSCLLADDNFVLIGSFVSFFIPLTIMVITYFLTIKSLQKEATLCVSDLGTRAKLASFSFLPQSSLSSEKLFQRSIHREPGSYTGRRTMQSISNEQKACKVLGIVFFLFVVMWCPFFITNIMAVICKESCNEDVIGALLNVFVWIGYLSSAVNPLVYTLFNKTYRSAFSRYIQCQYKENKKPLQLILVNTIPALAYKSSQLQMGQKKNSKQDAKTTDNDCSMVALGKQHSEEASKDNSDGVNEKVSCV

[7] = target: 5-hydroxytryptamine receptor 5A (Homo sapiens) (UniProt P47898); experiment: Inhibition of Serotonin 5HT5A receptor at 4 uM; method in brief: as §2
[8] = target: 5-hydroxytryptamine receptor 6 (Homo sapiens) (UniProt P50406); experiment: Inhibition of Serotonin 5HT6 receptor at 4 uM; method in brief: as §2
Chain of 5-hydroxytryptamine receptor 6 (Homo sapiens) (P50406 whole entry): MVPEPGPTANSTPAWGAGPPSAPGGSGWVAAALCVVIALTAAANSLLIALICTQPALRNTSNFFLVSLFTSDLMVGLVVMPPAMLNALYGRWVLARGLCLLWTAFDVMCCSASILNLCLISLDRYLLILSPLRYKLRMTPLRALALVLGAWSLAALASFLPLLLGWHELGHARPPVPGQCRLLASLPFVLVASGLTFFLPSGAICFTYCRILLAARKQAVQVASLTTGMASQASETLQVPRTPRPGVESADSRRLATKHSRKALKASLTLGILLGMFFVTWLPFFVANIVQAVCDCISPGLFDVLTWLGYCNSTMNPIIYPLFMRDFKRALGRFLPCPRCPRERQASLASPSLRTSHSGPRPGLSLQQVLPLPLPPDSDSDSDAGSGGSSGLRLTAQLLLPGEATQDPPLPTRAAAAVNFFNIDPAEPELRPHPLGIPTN

[9] = target: Somatostatin receptor (Homo sapiens) (UniProt P35346+P30874+P31391+P30872+P32745); experiment: Inhibition of somatostatin at 4 uM; method in brief: as §2
[10] = target: Corticotropin-releasing factor receptor 1 (Rattus norvegicus, UniProt P35353); experiment: Displacement of [125I]-sauvagine from rat CRF-1 receptor expressed in rat cortical membrane after 2 hrs by scintillation counting; format: cell membranes
Chain of Corticotropin-releasing factor receptor 1 (P35353 whole entry): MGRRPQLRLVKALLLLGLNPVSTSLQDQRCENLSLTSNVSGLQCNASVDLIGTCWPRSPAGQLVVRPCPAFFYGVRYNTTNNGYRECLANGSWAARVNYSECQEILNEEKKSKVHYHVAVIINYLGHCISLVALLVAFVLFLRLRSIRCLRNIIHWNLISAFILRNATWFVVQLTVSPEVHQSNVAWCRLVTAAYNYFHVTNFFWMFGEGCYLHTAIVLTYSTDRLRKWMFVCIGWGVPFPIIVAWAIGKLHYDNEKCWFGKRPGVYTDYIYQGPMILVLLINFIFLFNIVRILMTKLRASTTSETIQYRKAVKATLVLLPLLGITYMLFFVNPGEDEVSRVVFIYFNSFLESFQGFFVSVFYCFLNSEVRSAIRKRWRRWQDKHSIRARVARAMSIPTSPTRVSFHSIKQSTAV
Method in brief: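 Displacement of [125I]-sauvagine binding from rat cortical membrane homogenate with increasing compound concentrations; Ki derived.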

Rattus norvegicus [11] = organism: Rattus norvegicus; experiment: Metabolic stability in rat assessed as oxidation of isopentyl group; format: ADME, organism-based; conditions: in vivo
[12] = Inhibition of KCa channel at 4 uM; method in brief: as §1
[13] = Inhibition of phosphodiesterase 2 at 4 uM; method in brief: as §2
[14] = Inhibition of phosphodiesterase 5 at 4 uM; method in brief: as §2
Rattus norvegicus [15] = experiment: Antihyperlocomotion activity in Wistar rat assessed as decrease in CRF-induced hyperlocomotion at 30 mg/kg, po administered 3 hrs before CRF challenge measured after 1 hr; format: functional, organism-based; design: dose 30 mg/kg
Method in brief: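 Rats received 0.3 μg CRF intracerebroventricularly, with oral pretreatment 3 h before in vehicle TPGS. Readout was movement time (locomotor activity), compared against TPGS/CRF controls.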

Rattus norvegicus [16] = experiment: Toxicity in Sprague-Dawley rat assessed as effect on vertical activity at 10 mg/kg, po measured after 3 hrs for 1 hr; format: organism-based; design: dose 10 mg/kg, route oral; conditions: in vivo
Method in brief: (§3)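 Rats not habituated to the test environment, dosed orally at 3, 10 and 30 mg/kg. Spontaneous locomotor activity recorded after dosing: horizontal activity as movement time, plus vertical activity (rearing). Test run to exclude sedation.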

Rattus norvegicus [17] = experiment: Toxicity in Sprague-Dawley rat assessed as effect on vertical activity at 30 mg/kg, po measured after 3 hrs for 1 hr; format: organism-based; design: dose 30 mg/kg, route oral; conditions: in vivo; method in brief: as §3
Rattus norvegicus [18] = experiment: Decrease in restrained-stress induced […] release in plasma of po dosed Sprague-Dawley rat pretreated with compound for 3 hrs by radioimmunoassay; format: functional, organism-based
Method in brief: (§4)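 Rats orally pretreated, then restrained for 10 min to induce stress. Plasma ACTH measured and compared with vehicle/no-stress and vehicle/stress groups.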

Rattus norvegicus [19] = experiment: Decrease in restrained-stress induced […] release in plasma of Sprague-Dawley rat at 10 mg/kg, po pretreated with compound for 3 hrs by radioimmunoassay; format: functional, organism-based; design: dose 10 mg/kg; method in brief: as §4
[20] = Ratio of drug level in brain to plasma of rat at 1 mg/kg, iv; format: ADME, organism-based; design: dose 1 mg/kg, route intravenous; conditions: read-out: BPR
Method in brief: (§5)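 Rat pharmacokinetics: compounds given iv (1 or 3 mg/kg) and po (5 or 10 mg/kg) in 2% Vitamin E TPGS (tocopheryl polyethylene glycol 1000 succinate). Plasma sampled over 24 h for Cmax, Tmax, AUC0–24 h, T1/2, clearance, Vss and oral bioavailability. Brain to plasma ratio also measured.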

[21] = Ratio of drug level in brain to plasma of rat at 10 mg/kg, po; format: ADME, organism-based; design: dose 10 mg/kg, route oral; conditions: read-out: BPR; method in brief: as §5
Rattus norvegicus [22] = experiment: Ex vivo CRF-1 receptor occupancy in po dosed rat cortical homogenate assessed as inhibition of [I125]-sauvagine binding pretreated for 3 hrs; format: functional, organism-based
Method in brief: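 Rats dosed orally at 1, 3 and 10 mg/kg; cortex taken at 3 h for ex vivo binding. Specific [125I]-sauvagine binding compared with vehicle-treated rats to give ex vivo ID50.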

[23] = target: Alpha-1A adrenergic receptor (Homo sapiens) (UniProt P35348); experiment: Inhibition of adrenergic alpha 1 receptor at 4 uM; method in brief: as §2
[24] = target: Beta-2 adrenergic receptor (Homo sapiens) (UniProt P07550); experiment: Inhibition of adrenergic beta 2 receptor at 4 uM; method in brief: as §2
[25] = target: Sodium-dependent noradrenaline transporter (Homo sapiens) (UniProt P23975); experiment: Inhibition of norepinephrine transporter at 4 uM; method in brief: as §2
Chain of Sodium-dependent noradrenaline transporter (Homo sapiens) (P23975 whole entry): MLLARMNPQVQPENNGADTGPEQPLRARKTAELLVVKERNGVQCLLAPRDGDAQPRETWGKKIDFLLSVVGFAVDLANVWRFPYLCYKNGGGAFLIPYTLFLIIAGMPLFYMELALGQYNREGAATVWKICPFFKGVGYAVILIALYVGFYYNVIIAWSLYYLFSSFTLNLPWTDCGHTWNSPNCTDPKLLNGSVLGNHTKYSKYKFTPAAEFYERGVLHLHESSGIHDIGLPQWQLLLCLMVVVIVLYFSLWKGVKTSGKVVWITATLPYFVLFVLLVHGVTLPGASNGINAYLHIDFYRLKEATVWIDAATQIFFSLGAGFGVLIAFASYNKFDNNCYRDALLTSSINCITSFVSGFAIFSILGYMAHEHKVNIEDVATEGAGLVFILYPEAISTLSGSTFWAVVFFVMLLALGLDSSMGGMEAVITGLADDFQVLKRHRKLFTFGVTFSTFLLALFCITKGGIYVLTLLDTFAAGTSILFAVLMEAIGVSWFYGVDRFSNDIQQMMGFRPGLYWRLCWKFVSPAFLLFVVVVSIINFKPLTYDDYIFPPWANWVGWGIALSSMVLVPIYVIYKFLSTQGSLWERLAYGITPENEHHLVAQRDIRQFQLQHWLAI

[26] = target: Type-2 angiotensin II receptor (Homo sapiens) (UniProt P50052); experiment: Inhibition of angiotensin AT2 receptor at 4 uM; method in brief: as §2
Chain of Type-2 angiotensin II receptor (Homo sapiens) (P50052 whole entry): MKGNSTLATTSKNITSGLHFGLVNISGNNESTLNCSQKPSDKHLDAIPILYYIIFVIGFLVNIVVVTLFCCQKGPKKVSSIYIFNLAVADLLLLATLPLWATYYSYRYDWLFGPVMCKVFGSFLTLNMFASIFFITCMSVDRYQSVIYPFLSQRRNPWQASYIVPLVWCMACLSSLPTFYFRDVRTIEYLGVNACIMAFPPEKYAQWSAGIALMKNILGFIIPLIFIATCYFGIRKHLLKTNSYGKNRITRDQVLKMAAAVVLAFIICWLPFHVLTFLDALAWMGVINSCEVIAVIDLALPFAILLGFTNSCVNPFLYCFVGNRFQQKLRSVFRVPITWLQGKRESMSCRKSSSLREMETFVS

[27] = target: B1 bradykinin receptor (Homo sapiens) (UniProt P46663); experiment: Inhibition of bradykinin B1 receptor at 4 uM; method in brief: as §2
[28] = target: B2 bradykinin receptor (Homo sapiens) (UniProt P30411); experiment: Inhibition of bradykinin B2 receptor at 4 uM; method in brief: as §2
Chain of B2 bradykinin receptor (Homo sapiens) (P30411 whole entry): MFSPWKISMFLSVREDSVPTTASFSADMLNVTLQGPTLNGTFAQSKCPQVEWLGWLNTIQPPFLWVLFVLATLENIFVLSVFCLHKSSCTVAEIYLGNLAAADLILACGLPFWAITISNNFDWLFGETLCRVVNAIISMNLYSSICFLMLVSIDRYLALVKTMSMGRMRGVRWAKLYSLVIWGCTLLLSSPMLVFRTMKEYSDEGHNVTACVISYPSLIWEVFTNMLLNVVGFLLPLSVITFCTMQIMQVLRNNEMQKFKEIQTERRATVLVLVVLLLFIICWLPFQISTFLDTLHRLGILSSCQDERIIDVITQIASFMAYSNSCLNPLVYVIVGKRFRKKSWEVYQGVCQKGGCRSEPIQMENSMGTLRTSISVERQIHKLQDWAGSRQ

[29] = target: Cannabinoid receptor 1 (Homo sapiens) (UniProt P21554); experiment: Inhibition of cannabinoid CB1 receptor at 4 uM; method in brief: as §2
[30] = target: Cannabinoid receptor 2 (Homo sapiens) (UniProt P34972); experiment: Inhibition of cannabinoid CB2 receptor at 4 uM; method in brief: as §2
Chain of Cannabinoid receptor 2 (Homo sapiens) (P34972 whole entry): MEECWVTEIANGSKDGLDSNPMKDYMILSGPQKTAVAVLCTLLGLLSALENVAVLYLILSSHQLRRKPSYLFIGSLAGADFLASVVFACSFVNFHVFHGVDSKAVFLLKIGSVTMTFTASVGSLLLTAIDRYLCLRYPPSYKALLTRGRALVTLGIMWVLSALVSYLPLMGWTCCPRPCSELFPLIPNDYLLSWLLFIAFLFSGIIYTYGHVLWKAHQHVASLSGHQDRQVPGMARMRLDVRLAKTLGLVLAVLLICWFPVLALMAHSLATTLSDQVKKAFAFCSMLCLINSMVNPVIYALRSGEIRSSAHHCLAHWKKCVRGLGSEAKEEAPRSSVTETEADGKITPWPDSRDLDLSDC

[31] = target: D(1A) dopamine receptor (Homo sapiens) (UniProt P21728); experiment: Inhibition of dopamine D1 receptor at 4 uM; method in brief: as §2
Chain of D(1A) dopamine receptor (Homo sapiens) (P21728 whole entry): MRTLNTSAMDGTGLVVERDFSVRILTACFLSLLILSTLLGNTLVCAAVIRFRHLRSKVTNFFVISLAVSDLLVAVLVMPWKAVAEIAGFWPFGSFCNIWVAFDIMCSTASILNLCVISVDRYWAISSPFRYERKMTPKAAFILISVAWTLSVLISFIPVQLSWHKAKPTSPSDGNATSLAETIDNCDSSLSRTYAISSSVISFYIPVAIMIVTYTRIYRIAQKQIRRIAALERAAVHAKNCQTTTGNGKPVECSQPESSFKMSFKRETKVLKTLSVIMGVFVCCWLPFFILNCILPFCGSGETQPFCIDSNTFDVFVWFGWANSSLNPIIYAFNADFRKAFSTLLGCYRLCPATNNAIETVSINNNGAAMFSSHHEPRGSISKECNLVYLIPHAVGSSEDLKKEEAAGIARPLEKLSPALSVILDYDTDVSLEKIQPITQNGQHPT

[32] = target: D(3) dopamine receptor (Homo sapiens) (UniProt P35462); experiment: Inhibition of dopamine D3 receptor at 4 uM; method in brief: as §2
[33] = Inhibition of GABA-B at 4 uM; method in brief: as §1
[34] = Half life in rat microsomes; format: ADME, Microsome
Method in brief: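 Stability in human or rat liver microsomes; half-life (T1/2, min) of compound turnover reported.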

[35] = Cmax in rat at 1 mg/kg, iv; format: ADME, organism-based; design: dose 1 mg/kg, route intravenous; conditions: in vivo
Method in brief: (§6)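 Rat PK, intravenous arm of a paired iv/po study. Dosed in 2% Vitamin E TPGS (tocopheryl polyethylene glycol 1000 succinate). Parameters derived from plasma: Cmax, AUC0–24 h, terminal T1/2.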

Rattus norvegicus [36] = experiment: AUC (0 to 24 hrs) in rat at 1 mg/kg, iv; format: ADME, organism-based, Plasma; design: time < 24 hr, dose 1 mg/kg, route intravenous; conditions: in vivo; method in brief: as §6
[37] = Tmax in rat at 10 mg/kg, po; format: ADME, organism-based; design: dose 10 mg/kg, route oral; conditions: in vivo; method in brief: as §5
[38] = Half life in rat at 1 mg/kg, iv; format: ADME, organism-based; design: dose 1 mg/kg, route intravenous; conditions: in vivo; method in brief: as §6
[39] = Half life in rat at 10 mg/kg, po; format: ADME, organism-based; design: dose 10 mg/kg, route oral; conditions: in vivo
[40] = Volume of distribution at steady state in rat at 1 mg/kg, iv; format: ADME, organism-based; design: dose 1 mg/kg, route intravenous; conditions: in vivo, read-out: Vdss; method in brief: as §5
[41] = Bioavailability in rat at 1 mg/kg, […]; format: ADME, organism-based; conditions: in vivo
Method in brief: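 Rat PK with paired iv and oral dosing, vehicle 2% Vitamin E TPGS. Clearance and Vss from the iv arm; oral bioavailability F from comparing exposure after oral and iv doses.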

Rattus norvegicus [42] = experiment: Oral bioavailability in rat at 10 mg/kg; format: ADME, organism-based; conditions: in vivo; method in brief: as §5

With `CCC(CC)Nc1nc(C)c(-c2ccc(OC(F)(F)F)cc2OC)nc1OC` the inhibition [1] was > 16%, the inhibition [2] was > 16% and the inhibition [3] was > 16%. For the same molecule, the inhibition [4] was > 16%, the inhibition [5] was > 16% and the inhibition [6] was > 16%. For the same molecule, the inhibition [7] was > 16%, the inhibition [8] was > 16% and the inhibition [9] was > 16%. The pKi [10] was 8.01, the Stability (Rattus norvegicus [11]) was “Unstable” and the inhibition [12] was > 16%. The inhibition [13] was > 16%, the inhibition [14] was > 16% and the Activity (Rattus norvegicus [15]) was “Active”. The Activity (Rattus norvegicus [16]) was “Non-toxic”, the Activity (Rattus norvegicus [17]) was “Non-toxic” and the Activity (Rattus norvegicus [18]) was “Dose-dependent effect”. For the same molecule, the Activity (Rattus norvegicus [19]) was “Active”, the Kp [20] was 5.4 and the Kp [21] was 5.4. The IC50 (Rattus norvegicus [22]) was 0.071 µg/mL (≈ 0.178 µM), the ED50 (Rattus norvegicus [22]; po, read-out: ID50 (the source's name)) was 2 mg/kg and the inhibition [23] was > 16%. The inhibition [24] was > 16%, the inhibition [25] was > 16% and the inhibition [26] was > 16%. For the same molecule, the inhibition [27] was > 16%, the inhibition [28] was > 16% and the inhibition [29] was > 16%. For the same molecule, the inhibition [30] was > 16%, the inhibition [31] was > 16% and the inhibition [32] was > 16%. The inhibition [33] was > 16%, the half-life [34] was 2 h and the Cmax [35] was 456 ng/mL. For the same molecule, the AUC (Rattus norvegicus [36]) was 4499 ng·h/mL, the Tmax [37] was 4 h and the half-life [38] was 8.4 h. It also gave a half-life [39] of 8.4 h, a Vd [40] of 7.8 L/kg and a bioavailability [41] of 45%. It also gave an F (Rattus norvegicus [42]) of 45%.
